# From ChEMBL document CHEMBL1154726, “Exploring the effect of 2,3,4-trimethoxy-phenyl moiety as a component of indolephenstatins” (Eur J Med Chem, 2010)
# Columns and labels:
# [1] = system: HT-29; test: Cytotoxicity against human HT-29 cells after 72 hrs by XTT assay; type: functional, cell-based; settings: HT-29, 72 h
# [2] = system: A549; test: Cytotoxicity against human A549 cells after 72 hrs by XTT assay; type: functional, cell-based; settings: A549, 72 h
# [3] = system: HL-60; test: Cytotoxicity against human HL60 cells after 72 hrs by XTT assay; type: functional, cell-based; settings: HL-60, 72 h
# Summary of the method: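 XTT proliferation assay. Adherent cells were seeded and left 24 h at 37 °C in humidified 5% CO2/95% air to attach. HL-60 cells were seeded at 3 × 10³ cells/well. Cells were exposed to a range of compound concentrations for 72 h under the same atmosphere, then incubated a further 4 h. Formazan was read at 490 nm against a 655 nm reference. IC50 is the concentration giving 50% inhibition of proliferation.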
# [4] = species: Bos taurus; test: Inhibition of calf brain tubulin polymerization at 20 uM after 20 mins
# Summary of the method: (§1)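 Single-concentration screen of tubulin assembly using calf brain MTP at 1.0 mg/mL in 0.1 M MES, 1 mM EGTA, 1 mM MgCl2, 1 mM β-ME, 1.5 mM GTP, pH 6.7, 4% DMSO, with a no-ligand control. Samples were preincubated 30 min at 20 °C and 10 min on ice, then warmed from 4 °C to 37 °C.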
# [5] = system: HeLa; test: Cytotoxicity against human HeLa cells after 72 hrs by XTT assay; type: functional, cell-based
# [6] = species: Bos taurus; test: Inhibition of calf brain tubulin polymerization at 30 uM after 20 mins
# Summary of the method: as §1, with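 “°C. Percent inhibition of the turbidity increase was taken after 20 min.” for “°C.”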
# [7] = Inhibition of calf brain tubulin polymerization after 20 mins; parameters: species or system Bos taurus
# Summary of the method: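 Microtubule protein was purified from calf brain by two cycles of temperature-dependent assembly/disassembly. Assay mix: 1.0 mg/mL MTP in 0.1 M MES, 1 mM EGTA, 1 mM MgCl2, 1 mM β-ME, 1.5 mM GTP, pH 6.7, 4% DMSO, with a no-ligand control. Samples were preincubated 30 min at 20 °C, chilled 10 min on ice, then assembled by a shift from 4 °C to 37 °C and followed by turbidity. IC50 at 20 min came from exponential fits of TPI% versus concentration, with ≥2 independent experiments on different MTP preparations.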
# [8] = species: Bos taurus; test: Inhibition of calf brain tubulin polymerization at 40 uM after 20 mins
# Summary of the method: as §1, with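 “°C. Percent inhibition of the turbidity increase was taken after 20 min.” for “°C.”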
SMILES,inhibition [4] [%],inhibition [6] [%],IC50 [7] [nM],inhibition [8] [%],IC50 [1] [nM],IC50 [2] [nM],IC50 [3] [nM],IC50 [5] [nM]
COc1ccc(/C(=N\N)c2ccc3c(ccn3C)c2)c(OC)c1OC,25,,,,2000,> 10000,2000,2000
COc1ccc(/C(=N\OC(C)=O)c2ccc3c(ccn3C)c2)c(OC)c1OC,,20,,,1500,> 10000,580,1000
COc1ccc(C(=O)c2ccc(OC)c(OC)c2OC)cc1O,19,,,,,,,
COc1ccc(C(O)c2ccc3c(ccn3C)c2)c(OC)c1OC (configuration not stated),9,,,,,> 10000,,2400
CCn1ccc2cc(C(O)c3ccc(OC)c(OC)c3OC)ccc21 (configuration not stated),-0,,,,> 10000,> 10000,> 10000,< 1000
COc1ccc(/C=C\c2cc(OC)c(OC)c(OC)c2)cc1O [COMBRETASTATIN A4],,,3000,,,,,
CCn1ccc2cc(C(=O)c3ccc(OC)c(OC)c3OC)ccc21,47,,5600,,2000,> 10000,5000,420
CN/N=C(/c1ccc2c(ccn2C)c1)c1ccc(OC)c(OC)c1OC,-0,,,,2000,> 10000,1000,1000
COc1ccc(C(=O)c2ccc3c(ccn3C)c2)c(OC)c1OC,98,,400,,21,510,,17
COc1cc(C(=O)c2ccc3c(ccn3C)c2)cc(OC)c1OC,,,6900,98,,,,
COc1ccc(C(=O)c2cc(OC)c(OC)c(OC)c2)cc1O [PHENSTATIN],97,,2500,,,,30,
COc1ccc(/C(=N\NC(C)=O)c2ccc3c(ccn3C)c2)c(OC)c1OC,22,,,,2000,> 10000,2000,1000

# Continued, in another order:
inhibition [4] [%],inhibition [6] [%],IC50 [7] [nM],inhibition [8] [%],SMILES,IC50 [1] [nM],IC50 [2] [nM],IC50 [3] [nM],IC50 [5] [nM]
12,,,,CCn1ccc2cc(/C(=N/N)c3ccc(OC)c(OC)c3OC)ccc21,> 10000,> 10000,2000,
5,,,,CCn1ccc2cc(/C(=N/NC(C)=O)c3ccc(OC)c(OC)c3OC)ccc21,,,,
29,,,,CCn1ccc2cc(/C(=N/OC(C)=O)c3ccc(OC)c(OC)c3OC)ccc21,,,,
,52,43100,,CCn1ccc2cc(/C(=N/O)c3ccc(OC)c(OC)c3OC)ccc21,2000,> 10000,2000,2000
,17,,,CCn1ccc2cc(/C(=N\NC)c3ccc(OC)c(OC)c3OC)ccc21,1200,1900,,290
,82,9000,,COc1ccc(/C(=N\O)c2ccc3c(ccn3C)c2)c(OC)c1OC,270,1000,,76
